The list is not random: actives were taken first. Their share in the collection is about 2.5%.
mABHD4 FP: ABHD4 (mouse) inhibition, primary FP screen. Q8VD66. purified mABHD4, FP-Rh probe fluorescence polarization. inhibition, % at 8.92 µM. 0.54% of 370,000 active;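 active = inhibition exceeding the mean over every tested compound plus 3 SD, cut at about 30% in these data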;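 note: 0% = plate median of compound wells and 100% = S159A mutant with DMSO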
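Material: mouse ABHD4 enzyme, wild type; Benchmarks: S159A mutant high control, sample median low control; Buffer or medium: HEPES pH 7.0, NaCl, Pluronic buffer; Signal: fluorescence polarization; Read-out: percent inhibition of probe binding, normalized to plate controls; Timing: pre-incubation 45 min, probe exposure 60 min, at 25 °C; Dosing: 8.92 µM, single dose.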
HTRA1 inh: blocks human HTRA1 serine peptidase; inhibition, % at 5.96 µM; Q92743; AID 504803; recombinant HTRA1, FP-rhodamine activity-based probe, fluorescence polarization; 0.5% of 340,000 active; in the data active = inhibition above about 36%;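 note: 0% = enzyme with DMSO and 100% = wells lacking enzyme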
Target sequence (Q92743 whole entry, looked up): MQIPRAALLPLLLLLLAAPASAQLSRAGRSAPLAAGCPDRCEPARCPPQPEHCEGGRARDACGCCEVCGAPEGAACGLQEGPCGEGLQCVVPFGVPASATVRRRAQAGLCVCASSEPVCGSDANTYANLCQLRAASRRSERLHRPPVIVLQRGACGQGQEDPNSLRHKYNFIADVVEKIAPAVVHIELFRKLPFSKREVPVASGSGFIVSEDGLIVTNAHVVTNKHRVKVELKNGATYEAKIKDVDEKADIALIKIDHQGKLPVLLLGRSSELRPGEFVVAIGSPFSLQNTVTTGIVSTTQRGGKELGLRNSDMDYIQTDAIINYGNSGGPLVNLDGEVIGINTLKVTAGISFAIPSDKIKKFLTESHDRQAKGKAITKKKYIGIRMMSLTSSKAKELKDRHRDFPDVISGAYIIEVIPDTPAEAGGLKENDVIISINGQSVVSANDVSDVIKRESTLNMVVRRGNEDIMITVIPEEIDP
SIAE primary: blocks human sialic acid acetylesterase; SIAE FP-Rh probe binding, fluorescence polarization; inhibition, % at 9.66 µM; 0.69% of 370,000 active; AID 1053197;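 active = inhibition above a cutoff: mean of compounds within the control limits plus 3 SD of those, cut at about 17% in these data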;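 note: 0% = plate median of compound wells and 100% = probe without SIAE protein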
TCR CD3 inh: human TCR-CD3 binding inhibition; TAMRA-labeled TCR probe fluorescence, biochemical; inhibition, % at 9.4 µM; 0.37% of 360,000 active; AID 651800; in the data active = inhibition above about 19%;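 note: recombinant mutant TCR 2C K166C tagged with TAMRA read by polarization; 0% = receptor in buffer alone and 100% = receptor with positive control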
PRMT1 FP inh: inhibitors of human PRMT1; 1.3% of 370,000 active; Q99873; inhibition, % at 2.79 µM; recombinant PRMT1, activity-based probe fluorescence polarization;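 active = inhibition above about 21% made by adding two undisclosed values, limit read from the data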
An asterisk follows results filed as active; / = not tested or not shown; ! = not confirmed by another sample.

SMILES	mABHD4 FP	HTRA1 inh	SIAE primary	TCR CD3 inh	PRMT1 FP inh
Cc1cccc(C)c1NC(=O)CSc1nnc(-c2ccco2)c(-c2ccco2)n1	/	50*	/	/	/
CC(=O)N(C1=C(Cl)C(=O)c2ccccc2C1=O)C1CCCCC1	11	12	12	0	92*
CC(=O)Nc1ccc(NC(=S)NC(=O)/C=C/c2ccco2)cc1	16	-1	4	2	21*
Cc1[nH]c2ccccc2c1/C=N/Nc1cccc(C(=O)O)c1	34*	18	7	12	5
Cc1nc(N2CCN(Cc3nc4ccccc4[nH]3)CC2)c2oc3ccccc3c2n1	-9	-13	-2	-2	4
COC(=O)[C@]12C[C@H](CC(=O)N3CCC(c4ccccc4)CC3)C(=O)N(Cc3ccc(Cl)cc3Cl)C1=C[C@H](C(C)C)O[C@@H]2C1CC1	-2	/	-2	/	3
COc1ccc(/C=C2\SC(=S)N(CC(=O)OCC(=O)Nc3ccc(C)cc3Cl)C2=O)cc1	-3	-11	-6	-8	21*
Cc1n[nH]c(C)c1S(=O)(=O)NCCc1ccccc1	4	/	4	/	0
O=C(CSc1nnc(-c2cccnc2)n1-c1ccccc1)Nc1cccc2ccccc12	1	/	-2	/	0
COc1cccc(/C=C2\CC3(OC(=O)c4ccco4)CCCN2C3)c1 (stereo unspecified)	3	/	-27	/	-1
CCC(COC(=O)c1ccccc1)Oc1cc(NCc2ccccc2)c2ncn(C(C)C)c2c1 (stereo unspecified)	31*	20	7	2	4
Cc1ccc(-c2nn(Cc3ccccc3)cc2/C=C/C(=O)O)cc1C	-8	-8	0	7	0
Oc1ccc2ccccc2c1CNc1ccc2ccccc2c1	40*	24	8	8	25*
C=CCSC1=C(C#N)C(c2ccccc2OCC)CC(=O)N1 (stereo unspecified)	-7	-12	10	-4	22*
Cc1ccc(NC(=O)CN(C)Cc2c(O)ccc3ccccc23)cc1	5	/	-6	2	21*
Cn1c(N)c(C(=O)COC(=O)c2cc(-c3ccco3)nc3ccccc23)c(=O)n(C)c1=O	-5	24	4	18	22*
O=C(C1CCCN1S(=O)(=O)c1cccs1)N1CCc2ccccc2C1 (stereo unspecified)	0	/	-2	/	8
O=C(NCCCc1ccccc1)OC1CC2CC1[C@H]1CCCCN1[C@H]2Cc1ccccc1 (stereo partly specified)	0	/	-1	/	-1
Cc1cc(C)nc(SCNC(=O)c2ccc(F)cc2)n1	1	-2	14	-3	26*
CNC(=O)c1cc(Cl)c(OC)c(OC)c1	14	-3	4	-2	6
NS(=O)(=O)c1ccc(NC(=S)NC2CCCCCC2)cc1	-5	-1	3	1	24*
O=C(NCSc1ccccc1)c1ccccc1	2	4	1	0	2
COC(=O)c1sc2nc(-c3ccco3)ccc2c1N	21	8	10	6	55*
COc1cc2c(cc1OC)-c1cc3ccc4c(c3c[n+]1CC2)OCO4	12	6	8	2	57*
COc1ccc(C2=NN(c3nc(-c4ccccc4)c(CC(=O)O)s3)C(c3ccco3)C2)cc1 (stereo unspecified)	-8	-32	-25	-4	22*
SMILES	mABHD4 FP	HTRA1 inh	SIAE primary	TCR CD3 inh	PRMT1 FP inh
O=C(NC1CCCCCC1)C1CCN(S(=O)(=O)c2c(Cl)cccc2Cl)CC1	2	0	13	1	1
O=C(CSC1=NCCS1)Nc1ccnc2ccccc12	-5	-1	7	5	23*
CCN(C(=O)COC(=O)CCC(=O)c1ccccc1)c1c(N)n(Cc2ccccc2)c(=O)[nH]c1=O	-5	2	26*	1	-2
CC(C)CC(=O)Nc1nc2ccc(S(C)(=O)=O)cc2s1	-14	1	-4	-6	23*
CCC(COC)Oc1cc(NCc2ccccc2)c2ncn(C(C)C)c2c1 (stereo unspecified)	24	30	5	5	2
COC(=O)[C@H](C(C)C)N1Cc2nnn(Cc3ccccc3)c2-c2ccccc2S1(=O)=O	-1	/	9	/	-4
O=C(Cn1c(-c2cncs2)nc2ccccc21)N1CCCCC1	3	/	1	/	5
CC1CCCC(C)N1S(=O)(=O)c1ccc(Cl)cc1 (stereo unspecified)	-4	-1	-2	9	2

Bioassay records deposited in PubChem by The Scripps Research Institute Molecular Screening Center.
